# Data: BindingDB's records for doi:10.1021/jm990942i (University of Montpellier, 2000)
# Molecular target: Gastrin-releasing peptide receptor (Rattus norvegicus, UniProt P52500)
# Assay: In vitro binding affinity against bombesin / GRP receptors on rat pancreatic acini.
# Method in brief: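 Male Wistar rat dispersed pancreatic acini (about 1 mg/mL protein) incubated 60 min at 37 °C with 20 pM (3-[125I]iodotyrosyl15)GRP and varying analogue; pellet centrifuged at 10000g, washed twice, counted. Nonspecific binding with 10 μM unlabeled BN. Specific binding as %, mean ± SD of three experiments in duplicate.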
# Gastrin-releasing peptide receptor, sequence (P52500 whole entry N28S): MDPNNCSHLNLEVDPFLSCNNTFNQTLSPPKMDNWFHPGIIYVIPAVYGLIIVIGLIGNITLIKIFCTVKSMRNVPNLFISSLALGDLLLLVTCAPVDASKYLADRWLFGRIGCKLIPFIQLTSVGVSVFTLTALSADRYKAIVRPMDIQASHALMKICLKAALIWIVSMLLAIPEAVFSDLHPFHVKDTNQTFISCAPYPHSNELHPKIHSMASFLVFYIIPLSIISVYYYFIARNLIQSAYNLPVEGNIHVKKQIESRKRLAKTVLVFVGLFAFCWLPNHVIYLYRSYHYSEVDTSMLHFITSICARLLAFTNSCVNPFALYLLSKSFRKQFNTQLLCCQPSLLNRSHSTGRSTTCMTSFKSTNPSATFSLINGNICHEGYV
row,Ki [nM],Structure (SMILES)
1,> 1000,CC(C)CC(NC(=O)C(CC(C)C)NC(=O)C(Cc1cnc[nH]1)NC(=O)Cn1c(=O)n(CCNC(=O)C(Cc2c[nH]c3ccccc23)NC(=O)C(CCC(N)=O)NC(=O)[C@H](N)Cc2ccccc2)c(=O)c2ccccc21)C(N)=O (some centres not stated) [Bombesin analogues]
2,> 1000,CC(C)CC(NC(=O)C(CC(C)C)NC(=O)C(Cc1cnc[nH]1)NC(=O)[C@H](Cc1ccccc1)N1CC[C@H](NC(=O)C(C)NC(=O)C(Cc2c[nH]c3ccccc23)NC(=O)C(CCC(N)=O)NC(=O)[C@H](N)Cc2ccccc2)C1=O)C(N)=O (some centres not stated) [Bombesin analogues]
